Calls of active or inactive are those of the source. The calls are words filed in the database; no cut-off is given here.
Tests used:
Plasmodium falciparum [1] = test: Antiplasmodial activity against chloroquine sensitive Plasmodium falciparum 3D7 infected in human erythrocytes assessed as inhibition of parasite growth at 100 uM incubated for 72 hrs by SYBR green I staining based fluorescence plate reader analysis relative to control; type: functional; conditions: 3D7, Erythrocyte
Procedure, shortened: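 Pf3D7 grown in O+ human erythrocytes at 4% haematocrit, Albumax (0.05%)-RPMI, 37 °C, 5% O2/5% CO2/90% N2, sorbitol-synchronised at ring stage. Single-point screen at 100 μM, final DMSO 0.4%, triplicate wells, 72 h. Read-out by SYBR Green I lysis buffer (Tris pH 7.5, EDTA, saponin, Triton X-100), 1 h dark at 37 °C, ex 485/em 530 nm. Growth expressed relative to untreated culture.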

Plasmodium falciparum [2] = test: (§1) Antiplasmodial activity against chloroquine resistant early ring stage Plasmodium falciparum INDO infected in human erythrocytes assessed as reduction in parasite growth at 10 times IC50 concentration preincubated for 6 hrs followed by media replacement without compound for 66 hrs and measured after 72 hrs by Giemsa-staining based analysis; type: functional, organism-based; conditions: Erythrocyte
Procedure, shortened: (§2)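 Ring-stage survival assay. PfCam3.1R539T or PfINDO rings (0–3 h post-invasion), 1% parasitemia, 2% haematocrit, were exposed to 10× IC50 for 6 h. Compound was removed by three PBS washes, then cultures were grown 66 h in fresh medium. At 72 h, stage progression was assessed on Giemsa smears and revival by SYBR Green I lysis. Triplicate biological samples.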

[3] = Binding affinity to Plasmodium falciparum GAP50 assessed as dissociation constant by SPR analysis
Procedure, shortened: (§3)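 GAP50 at 50 μg ml−1 in 10 mM acetate pH 4.5 was amine-coupled (EDC/NHS) onto a CM5 chip. Analytes at several concentrations in 5% DMSO/1× PBS; association 60 s, dissociation 120 s, flow 30 μl min−1. Regeneration with 10 mM glycine pH 3.0 for 30 s. Sensorgrams fitted to a 1:1 Langmuir model giving ka, kd and KD.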

[4] = Toxicity in mouse assessed as sedation at 100 mg/kg, po measured after 45 mins; type: organism-based; conditions: in vivo, 0.75 h
Procedure, shortened: (§4)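 Acute oral toxicity per OECD 423. Mice were fasted 4 h, given a single 100 mg/kg oral dose, and observed for 45 min for signs of acute toxicity, compared with untreated controls.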

Plasmodium falciparum [5] = test: Antimalarial activity against chloroquine resistant early schizont Plasmodium falciparum INDO infected in human erythrocytes assessed as inhibition of parasite growth incubated for 12 hrs; type: functional, organism-based; conditions: Erythrocyte
Procedure, shortened: (§5)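 PfINDO cultures were staged at 0–6 h (rings), 18–22 h (trophozoites), 30–34 h (early schizonts) and 40–44 h (late schizonts) post-invasion. Each was exposed to varying concentrations for 12 h, washed free of compound by centrifugation, and grown 48 h in drug-free medium. IC50 came from growth curves, with untreated culture as 100% and chloroquine-treated culture as 0% growth.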

[6] = Selectivity index, ratio of CC50 for human HEK293 cells to IC50 of chloroquine resistant Plasmodium falciparum INDO infected in human erythrocytes; type: toxicity, cell-based; conditions: read-out: Ratio CC50/IC50
Procedure, shortened: (§6)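 Selectivity index = CC50 / PfINDO IC50. CC50 came from MTT assays: 10^4 HEK293 or HUH7 cells per well, seeded overnight and exposed to 0–100 μM for 24 h, then MTT for 4 h at 37 °C with formazan dissolved in DMSO and read at A570. Controls were 0.8% DMSO (full growth) and 10% DMSO (zero growth).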

[7] = Resistance index, ratio of IC50 of chloroquine resistant Plasmodium falciparum INDO to chloroquine sensitive Plasmodium falciparum 3D7; type: functional
Procedure, shortened: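 Resistance index = IC50 against PfINDO / IC50 against Pf3D7. Both IC50s came from 72 h SYBR Green I assays.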

[8] = Toxicity in mouse assessed as diarrhea at 100 mg/kg, po measured after 45 mins; type: organism-based; conditions: in vivo, 0.75 h; procedure, shortened: as §4
Plasmodium falciparum [9] = test: Antiplasmodial activity against chloroquine sensitive Plasmodium falciparum 3D7 infected in human erythrocytes assessed as inhibition of parasite growth incubated for 72 hrs by SYBR green I staining based fluorescence plate reader analysis; type: functional, organism-based; conditions: 3D7, Erythrocyte
Procedure, shortened: (§7)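 Pf3D7 or PfINDO was cultured in O+ human erythrocytes at 37 °C under 5% O2/5% CO2/90% N2 and ring-synchronised with 5% sorbitol. Cultures were exposed to 0–100 μM in triplicate for 72 h, with final DMSO 0.4%. After SYBR Green I lysis buffer (1 h, dark, 37 °C), fluorescence was read at 485/530 nm. Chloroquine-well counts were subtracted as background, and IC50 was obtained by non-linear regression.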

[10] = Toxicity in mouse assessed as coma at 100 mg/kg, po measured after 45 mins; type: organism-based; conditions: in vivo, 0.75 h; procedure, shortened: as §4
Plasmodium falciparum [11] = test: Antiplasmodial activity against chloroquine resistant ring-stage Plasmodium falciparum INDO infected in human erythrocytes assessed as inhibition of parasite growth incubated for 12 hrs; type: functional, organism-based; conditions: Erythrocyte; procedure, shortened: as §5
Plasmodium falciparum [12] = test: as §1, with “artemisinin-resistant” for “chloroquine resistant”, “Cam3.1R539T” for “INDO”; type: functional, organism-based; conditions: Erythrocyte; procedure, shortened: as §2
[13] = Cytotoxicity against human Huh-7 cells assessed as reduction in cell viability incubated for 24 hrs by MTT assay; type: toxicity, cell-based
[14] = Toxicity in mouse assessed as death at 100 mg/kg, po measured after 45 mins; type: organism-based; conditions: in vivo, 0.75 h; procedure, shortened: as §4
[15] = Toxicity in mouse assessed as effect on water intake at 100 mg/kg, po measured after 45 mins; type: organism-based; conditions: in vivo, 0.75 h; procedure, shortened: as §4
Plasmodium berghei = test: Antimalarial activity against Plasmodium berghei ANKA infected in mouse model of malaria assessed as reduction in parasite infection by measuring median survival at 100 mg/kg, po; type: functional
[16] = Binding affinity to Plasmodium falciparum GAP50 assessed as equilibrium dissociation constant by SPR analysis; procedure, shortened: as §3
Plasmodium falciparum [17] = test: Binding affinity to Plasmodium falciparum GAP50 assessed as association constant by SPR analysis
Procedure, shortened: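 SPR: GAP50 at 50 μg/ml in 10 mM acetate pH 4.5 was immobilised on a CM5 chip by EDC/NHS coupling. Analytes were run in 5% DMSO/PBS at 30 μl/min, with 60 s association and 120 s dissociation. The chip was regenerated with 10 mM glycine pH 3.0 for 30 s. Fits used a 1:1 Langmuir model.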

Plasmodium falciparum [18] = test: Antiplasmodial activity against chloroquine resistant Plasmodium falciparum INDO trophozoites infected in human erythrocytes assessed as increase in reactive oxygen species level at 2 times IC50 concentration incubated for 8 hrs by H2DCFDA staining based fluorescence analysis; type: functional, organism-based; conditions: Erythrocyte
Procedure, shortened: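 PfINDO trophozoites (24–28 h post-invasion), 2% parasitemia, 2% haematocrit, were loaded with CM-H2DCFDA (5 μM, 30 min) and washed with PBS. They were then treated at 2× IC50 for 8 h, and DCF fluorescence was read at 530 nm. Controls were 100 μM H2O2 (positive) and 0.4% DMSO (negative). Triplicate biological samples.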

[19] = Toxicity in mouse assessed as drowsiness at 100 mg/kg, po measured after 45 mins; type: organism-based; conditions: in vivo, 0.75 h; procedure, shortened: as §4
[20] = Toxicity in mouse assessed as appetite loss at 100 mg/kg, po measured after 45 mins; type: organism-based; conditions: in vivo, 0.75 h; procedure, shortened: as §4
Plasmodium falciparum [21] = test: Antiplasmodial activity against chloroquine resistant Plasmodium falciparum INDO infected in human erythrocytes assessed as inhibition of parasite growth incubated for 72 hrs by SYBR green I staining based fluorescence plate reader analysis; type: functional, organism-based; conditions: Erythrocyte; procedure, shortened: as §7
[22] = Selectivity index, ratio of CC50 for human Huh-7 cells to IC50 for antiplasmodial activity against chloroquine resistant Plasmodium falciparum INDO infected in human erythrocytes; type: toxicity, cell-based; conditions: read-out: Ratio CC50/IC50; procedure, shortened: as §6

| Structure (SMILES) | inhibition at 100 µM (Plasmodium falciparum [1]) [%] | Activity (Plasmodium falciparum [2]) | Kd [3] [s⁻¹] | Activity [4] | IC50 (Plasmodium falciparum [5]) [µM] | selectivity ratio [6] | Ratio IC50 [7] | Activity [8] | IC50 (Plasmodium falciparum [9]) [µM] | Activity [10] | IC50 (Plasmodium falciparum [11]) [µM] | Activity (Plasmodium falciparum [12]) | CC50 at 24 h [13] [µM] | Activity [14] | Activity [15] | Survival (Plasmodium berghei) [days] | Kd [16] [µM] | Ka (Plasmodium falciparum [17]) [M⁻¹ s⁻¹] | Activity (Plasmodium falciparum [18]) | Activity [19] | other results |
| --- | --- | --- | --- | --- | --- | --- | --- | --- | --- | --- | --- | --- | --- | --- | --- | --- | --- | --- | --- | --- | --- |
| Clc1ccc2c(N3CCN(CCCn4nnc(-c5ccc(Br)cc5)n4)CC3)ccnc2c1 | > 50 | inactive | 0.191 | Non-Toxic | 2.81 | 178 | 1.21 | Non-Toxic | 1.85 | Non-Toxic | 2.27 | inactive | 288 | Non-Toxic | Non-Toxic | 28 | < 100 | 2610 | Active | Non-Toxic | Activity [20]: Non-Toxic; IC50 (Plasmodium falciparum [21]): 2.25 µM; selectivity ratio [22]: 128 |
| O=C(Cn1nnc(-c2cccc([N+](=O)[O-])c2)n1)N1CCN(c2ccnc3cc(Cl)ccc23)CC1 | > 50 | inactive | 0.006 | Non-Toxic | 2.15 | 223 | 0.8 | Non-Toxic | 2.23 | Non-Toxic | 7.51 | Active | 400 | Non-Toxic | Non-Toxic | 22 | < 100 | 1920 | Active | Non-Toxic | Activity [20]: Non-Toxic; IC50 (Plasmodium falciparum [21]): 1.79 µM; selectivity ratio [22]: 223 |
